An excerpt weighted towards active compounds, which were near 3.5% of everything screened.
RGS4 inh = human RGS4 inhibition; P49798; B-score at 10 µM; 310,000 compounds, 0.45% hits; HEK293 M3R/RGS4 inducible, Fluo-4 calcium flux; hits give high values; triggered by carbachol at its EC20; AID 463165;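 active means B-score, a plate-corrected calcium signal, over three deviations above library mean, with baseline fluorescence within five deviations of library mean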;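 further: RGS4 expression induced by doxycycline in cells with stable M3 receptor; B-score is computed from the integrated fluorescence ratio over baseline after carbachol; higher B-score means a larger calcium signal and so more RGS4 inhibition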
Target sequence (P49798 whole entry, looked up): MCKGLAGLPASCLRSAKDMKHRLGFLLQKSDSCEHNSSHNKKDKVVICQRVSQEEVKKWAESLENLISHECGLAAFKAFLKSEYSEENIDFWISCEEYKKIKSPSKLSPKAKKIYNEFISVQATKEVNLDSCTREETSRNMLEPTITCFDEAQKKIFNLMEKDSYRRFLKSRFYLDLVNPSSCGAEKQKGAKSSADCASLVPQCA
MrgX1 antag = human MrgX1 receptor antagonism, primary screen. MRGX1-HEK293 calcium flux, Fluo-4, BAM8-22 antagonism; hits give low values. B-score at 10 µM. 310,000 compounds, 1.3% hits. AID 588676;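 active means calcium-response B-score plate-corrected more than 3 library SD below zero, starting fluorescence within 5 deviations, no agonist response on first addition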;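 further: peak minus trough fluorescence over baseline after final BAM8-22 challenge near maximal dose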
Target sequence (Q96LB2 whole entry, looked up): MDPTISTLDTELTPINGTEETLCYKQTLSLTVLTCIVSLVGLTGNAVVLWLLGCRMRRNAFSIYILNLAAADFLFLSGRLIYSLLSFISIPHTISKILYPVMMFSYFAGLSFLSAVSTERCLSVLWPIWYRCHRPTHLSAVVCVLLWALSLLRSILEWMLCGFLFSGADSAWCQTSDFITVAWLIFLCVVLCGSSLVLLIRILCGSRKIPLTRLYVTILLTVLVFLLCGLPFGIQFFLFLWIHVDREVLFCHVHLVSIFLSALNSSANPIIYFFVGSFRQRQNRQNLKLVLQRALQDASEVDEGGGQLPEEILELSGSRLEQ
MrgX1 ag = activates human MrgX1 receptor signaling; Q96LB2; MrgX1-HEK293 cells, Fluo-4 calcium fluorescence, agonist mode; hits give high values; B-score at 10 µM; 310,000 compounds, 0.44% hits;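 active means calcium response B-score plate-corrected fluorescence ratio at least 3 library SD, with starting fluorescence B-score inside 5 SD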
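Test system: Stable human MrgX1 HEK293 cell line | Schedule: Overnight plating before 1 h dye loading | Read-out basis: Baseline-normalised fluorescence change ratio, B-scored | Detection: Kinetic calcium dye fluorescence, Fluo-4 NW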
RGS4 pot = RGS4 potentiation or activation | HEK293 M3R/inducible RGS4, carbachol calcium flux Fluo4; hits give low values | B-score at 10 µM | 310,000 compounds, 0.92% hits;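 active means B-score of the integrated calcium signal more than 4 SD below the library mean, with starting fluorescence not abnormally high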;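 further: negative B-score means reduced calcium response which marks RGS4 activation or potentiation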
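Assay system: Inducible-RGS4 HEK293 cells carrying M3 receptor | Schedule: Compound preincubation 20 min at room temperature before agonist | Signal: Kinetic calcium fluorescence imaging with Fluo4-AM dye, 2 µM | Read-out basis: B score from integrated fluorescence ratio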
MrgX1 PAM = allosterically activates human MrgX1 receptor signaling | Q96LB2 | B-score at 10 µM | AID 588675 | 310,000 compounds, 0.63% hits | MrgX1-HEK293, Fluo-4 calcium flux, FDSS; hits give high values;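 active means plate-corrected calcium response at least 3 library SD above typical, normal starting fluorescence, not activating the receptor alone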;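 further: compound read alongside a low EC10 to EC30 dose of BAM8-22 agonist; peak minus trough fluorescence over baseline measured at the second addition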
RGS4 act valid = confirmation of RGS4 activators. inhibition, % at 10 µM. shares compounds with RGS4 pot. AID 602282. 1,100 compounds, 89% hits. HEK293 M3R/RGS4 inducible, carbachol calcium flux Fluo4;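 active means inhibition above 3 SD of the buffer control wells, cut at about 41% in these data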;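 further: signal is the integrated peak-minus-minimum Fluo4 fluorescence over baseline ratio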
M3R Ca counter = RGS4 activator counter-screen hit in non-induced cells; shares compounds with RGS4 pot; HEK293 M3R non-induced RGS4, Fluo4 calcium flux; after carbachol challenge at its EC90; inhibition, % at 10 µM; 1,100 compounds, 82% hits; AID 602283;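 active means inhibition exceeding 3 SD of buffer-only control wells, cut at about 26% in these data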;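 further: percent drop in integrated peak-minus-baseline over baseline Fluo4 ratio after carbachol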
Active calls of the source: *; i = inactive; . = no result given.

SMILES	RGS4 inh	MrgX1 antag	MrgX1 ag	RGS4 pot	MrgX1 PAM	RGS4 act valid	M3R Ca counter
c1ccc(CC2CCN(C3=Nc4cccc5cccc3c45)CC2)cc1	i	-5.7*	i	-9.1*	i	94*	98*
COc1cccc(-c2ccc(NC(=O)C3CCCN(Cc4cnn(C(C)C)c4)C3)cc2)c1 (configuration not stated)	i	i	i	-11*	i	92*	79*
CCc1ccc(N2CC(C(=O)N/N=C/c3ccccc3OC)CC2=O)cc1 (configuration not stated)	i	i	i	i	i	.	.
CC(C)N(c1ccccc1)c1ccc(NC(=O)CCl)cc1	i	i	i	i	i	.	.
O=C(CN1c2ccccc2Sc2ccccc21)N/N=C/c1ccccc1	i	i	i	i	i	.	.
COC(=O)c1ccc(N(CC(=O)NC2CCCC2)C(=O)c2ccc(C)s2)cc1	i	i	i	-8.9*	i	0	0
O=C(NCC1CCCO1)c1csc2c1CCCCC2 (configuration not stated)	i	i	i	-9.1*	i	0	0
Cc1cccc(CS(=O)(=O)c2nnc([C@H](Cc3ccccc3)NC(=O)OC(C)(C)C)o2)c1	i	i	i	i	i	.	.
CN(CC(=O)Nc1cccc(F)c1)C(=O)c1ccc(N2CCOCC2)c([N+](=O)[O-])c1	i	i	i	i	i	.	.
CCOC(=O)c1c(NC(C)=O)sc2c(OCC(O)CNC(C)(C)C)c(Br)ccc12 (configuration not stated)	i	i	i	-10*	i	94*	94*
CN1CCN(c2oc(/C=C/c3ccccc3)nc2C#N)CC1	i	i	i	i	i	.	.
CC1CCN(CCCOc2ccc(OCc3ccccc3)cc2)CC1	i	i	i	-10*	i	92*	78*
CC(C)OCCCN1CN(S(=O)(=O)c2ccccc2)c2nc3ccccc3nc21	i	i	i	i	i	.	.
CCOC(=O)c1nn(-c2ccc(Cl)cc2)c2nnc(Cc3ccc(C)cc3)c(=O)n12	i	i	i	i	i	.	.
CC(=O)Nc1ccc(S(=O)(=O)NCCSCc2ccccc2Cl)cc1	i	i	i	i	i	.	.
Cc1nc2ccc(Br)cc2c2c1CC(CBr)O2 (configuration not stated)	i	i	i	-8.1*	i	64*	84*
CC1=CC(C)(C)N(C(=O)CNC2CCCCC2)c2cc(C)ccc21	i	i	i	-8.5*	i	94*	97*
COc1ccccc1NC(=O)c1cc(Cl)ccc1NC(=O)c1ccco1	i	i	i	i	i	.	.
COc1ccc(C(=O)N=c2sc3c(C)ccc(OC)c3n2C)cc1OC	i	i	i	-7.7*	i	86*	50*
CCCCn1c(-c2csc(C(C)C)c2)n[nH]c1=S	i	i	i	-9.7*	i	92*	60*
O=C(NCc1cccc(Cl)c1)c1cnccn1	i	i	i	i	i	.	.
COc1ccc(NC2(c3ccc(Cl)cc3)C(=O)c3ccccc3C2=O)cc1	i	i	i	i	i	.	.
COc1ccc(C(=O)C2CCCN(C/C=C/c3ccccc3OC)C2)c(OC)c1 (configuration not stated)	i	i	i	-9.3*	i	88*	84*
CSc1nc(C)c2c(n1)N(c1cccc(C)c1)CC2	i	i	i	i	i	.	.
Cc1cc(C)c(S(=O)(=O)Nc2ccc3c(c2)CCC3)c(C)c1	i	i	i	-10*	i	92*	74*
SMILES	RGS4 inh	MrgX1 antag	MrgX1 ag	RGS4 pot	MrgX1 PAM	RGS4 act valid	M3R Ca counter
Cc1nc(-c2nnc(SCC(=O)Nc3ccc(C(F)(F)F)cc3)n2C)cs1	i	i	i	i	i	.	.
Cc1onc(NC(=O)c2ccc(Cl)cc2Cl)c1Br	i	i	i	i	i	.	.
COc1ccc(C(c2nnnn2Cc2cccs2)N2CCN(c3ccccc3F)CC2)cc1 (configuration not stated)	i	i	i	-7.6*	i	0	0
CS(=O)(=O)c1ccc2sc(NC(=O)c3cc4ccccc4o3)nc2c1	i	i	i	i	i	.	.
O=C(Nc1ccc2c(c1)OCCO2)c1cccnc1	i	i	i	-8.1*	i	0	0
O=C(CSc1nnc(Cc2cc(=O)[nH]c(=O)[nH]2)n1-c1ccc(Cl)cc1)N1CCc2ccccc21	i	i	i	i	i	.	.
Nc1ccc(O)c(-c2nc3ccccc3s2)c1	i	i	i	i	i	.	.
CN(C)CCCNC(=O)c1ccc(-c2nc(-c3ccc(Cl)cc3)cs2)cc1	i	i	i	-8.2*	i	96*	98*
Cn1ccnc1C1CCCCN1Cc1nc(-c2ccc3c(c2)OCO3)no1 (configuration not stated)	i	i	i	-7.8*	i	86*	62*
CC(C)C(c1nnnn1C1CCCCC1)N1CCCc2ccccc21 (configuration not stated)	i	i	i	i	i	.	.
Cc1ccc2cc(NC(=O)c3ccc(C(C)(C)C)cc3)ccc2n1	i	i	i	-8.2*	i	84*	81*
O=C(c1ccc(Cl)c(S(=O)(=O)N2CCCC2)c1)N1CCN(c2ccccc2)CC1	i	i	i	i	i	.	.
CCOC(=O)C1=C(C)N=c2s/c(=C/c3ccc(OCC(=O)O)c(OC)c3)c(=O)n2C1c1ccc(Cl)cc1 (configuration not stated)	i	i	i	i	i	.	.
CCNS(=O)(=O)c1ccc(NC(=S)N2CCc3ccccc32)cc1	i	i	i	i	i	.	.
O=C(c1ccc2c(=O)n3c(nc2c1)CCCCC3)N1CCN(C(c2ccccc2)c2ccccc2)CC1	i	i	i	-7.7*	i	93*	92*
O=C(c1ccc2nc(-c3ccco3)c(-c3ccco3)nc2c1)N1CCN(c2ccccc2)CC1	i	i	i	-13*	i	92*	46*
CC(C(=O)C12CC3CC(CC(C3)C1)C2)N1CCOCC1 (configuration not stated)	i	i	i	i	i	.	.
CC(C)C1C(C#N)=C(N)Oc2n[nH]c(C(C)(C)C)c21 (configuration not stated)	.	i	i	.	i	.	.

Screening data (PubChem BioAssay)
